# Experimental data collected from several papers.
# Target: Mitogen-activated protein kinase 8 (MAPK8, Homo sapiens, UniProt P45983)
Structure (SMILES),read-out,method,concentration,remaining binding [%]
CN(CCCC(F)(F)F)c1nccc(-c2cnn3ncccc23)n1,binding,competition with immobilised ligand,1 µM,100
O=C(c1ccc(Nc2ncc(Cl)c(-c3ccc(Cl)s3)n2)cc1)N1CCC(N2CCCC2)CC1,binding,competition with immobilised ligand,1 µM,0.3
COCCOc1nc(-c2ccc(Cl)nc2)nc2c1CN(C(=O)c1ncn3ccccc13)CC2,cell-free assay,competition with immobilised ligand,0.1 µM,100
C[C@@H]1CN(c2ccc3ncc(-c4ccc5[nH]nc(C6CC6)c5c4)n3n2)C[C@H](C)O1,binding,competition with immobilised ligand,50 nM,80
CNC(=O)[C@@H]1CC[C@@H](n2c(-c3ccc4cnccc4c3)nc3ccc(C(=O)NCc4cccc(C(N)=O)c4)cc32)C1,binding,competition with immobilised ligand,1 µM,82
CN(C)c1nccc(-c2cnn3ncccc23)n1,binding,competition with immobilised ligand,1 µM,100
O=C(NCCCN1CCOCC1)c1ccc(Nc2nccc(-c3cc4ccccc4s3)n2)cc1,binding,competition with immobilised ligand,1 µM,9.8
C[C@H](NC(=O)c1cnc2n1[C@](C)(Cc1ccc(C#N)cc1)C(=O)N2c1cc(Cl)c(F)c(Cl)c1)C(=O)NC1(c2ccccn2)CC1,cell-free assay,competition with immobilised ligand,1 µM,81
COc1ccnn2ncc(-c3ccnc(N(C)C)n3)c12,binding,,1 µM,75
Cc1c(NC(=O)c2cc(C(N)=O)nc3cc(F)ccc23)c(C(F)(F)F)nn1Cc1ccc(C(C)(C)C)cc1,cell-free assay,competition with immobilised ligand,1 µM,100
O=C(NCCCN1CCOCC1)c1ccc(Nc2ncc(Cl)c(-c3ccc(Cl)s3)n2)cc1,binding,competition with immobilised ligand,1 µM,2.5
C[C@H](c1ccnc(Nc2nc3ccc(-c4cc(N(C)C)ncn4)cc3[nH]2)c1)N1CCN(C(=O)CC(F)(F)F)CC1,cell-free assay,competition with immobilised ligand,0.1 µM,98
CN(c1nccc(-c2cnn3ncccc23)n1)C1CC1,binding,,1 µM,100
CC(C)(C)c1ccc(-c2nc(CBr)nn2-c2cccc(O)c2)cc1,cell-free assay,competition with immobilised ligand,10 µM,73
O=C(Nc1c[nH]nc1C(=O)NC1CCNCC1)c1cc(F)cc(F)c1,binding,competition with immobilised ligand,1 µM,65
N[C@H]1CCN(c2nccc(-c3cnn4ncccc34)n2)C1,binding,competition with immobilised ligand,1 µM,85
NS(=O)(=O)c1cc(NC(=O)Cc2ccccc2)ccc1Oc1cccc(Cl)c1,cell-free assay,competition with immobilised ligand,1 µM,69
C[C@@H]1CCN(c2nccc(-c3cnn4ncccc34)n2)C1,binding,competition with immobilised ligand,1 µM,23
COc1cnc(Nc2cccc(S(N)(=O)=O)c2)nc1N1CCN(c2ccccc2)C(=O)C1,binding,competition with immobilised ligand,1 µM,76
O=c1nc(-c2ccccn2)sc2ccccc12,binding,competition with immobilised ligand,1 µM,100
Nc1ncc2c(n1)-c1c([nH]c3ccc(C#CC4CC4)cc13)CCCC2,binding,competition with immobilised ligand,1 µM,66
N#Cc1ccccc1CSc1nnc2c(n1)[nH]c1ccccc12,binding,competition with immobilised ligand,10 µM,96
CS(=O)(=O)N1CCCC(NC(=O)[C@H](CCC2CCCCC2)NC(=O)c2ccc(CNc3ncnc4c3nnn4-c3ccccc3)cc2)C1 (stereo partly drawn),cell-free assay,competition with immobilised ligand,0.1 µM,85
CN(C)c1ncc(F)c(-c2cnn3ncccc23)n1,binding,competition with immobilised ligand,1 µM,76
